Laboratory results taken from ChEMBL document CHEMBL3763017, “Synthesis and evaluation of dual antiplatelet activity of bispidine derivatives of N-substituted pyroglutamic acids” (Eur J Med Chem, 2016).
Activity calls are given as the source filed them. No cut-off for these calls is given here.

Experiments:
[1] = Antiplatelet activity in human platelet rich plasma assessed as inhibition of collagen-induced platelet aggregation at 30 uM preincubated for 5 mins followed by collagen stimulation by turbidimetry; format: functional
Outline: (§1)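 Human PRP (1×10^8 platelets/ml) from healthy-donor blood spun at 1000 rpm for 10 min. Pre-treated 5 min with compound or 0.4% DMSO vehicle, then agonist added at 37 °C. Light-transmission aggregometry run at least 5–10 min; % aggregation calculated. Single-point screens at 30 μM, n = 3; mean ± SEM.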

Mus musculus [2] = assay: Antithrombotic activity in Swiss albino mouse assessed as protection against collagen-epinephrine induced pulmonary thromboembolism at 30 umol/kg, po after 1 hr; format: functional
Outline: (§2)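 Male Swiss albino mice (18–22 g) dosed orally in 0.5% carboxymethyl cellulose 1, 2, 4, 6, 12 or 24 h before challenge. Collagen (150 μg/ml) plus adrenaline (50 μg/ml) injected into the tail vein. Dead or hind-limb-paralysed mice counted over 15 min and expressed as % protection. Ten mice per drug group, five for vehicle.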

[3] = Antiplatelet activity in human platelet rich plasma assessed as inhibition of U46619-induced platelet aggregation at 30 uM preincubated for 5 mins followed by U46619 stimulation by turbidimetry; format: functional; outline: as §1
Mus musculus [4] = assay: Toxicity in Swiss albino mouse assessed as bleeding time at 30 umol/kg, po administered as single dose measured after 1 hr (reference value: 3.5 +/- 0.3 mins); format: organism-based; conditions: in vivo
[5] = Antiplatelet activity in human platelet rich plasma assessed as inhibition of U46619-induced platelet aggregation preincubated for 5 mins followed by U46619 stimulation by turbidimetry; format: functional
Platelet [6] = assay: Inhibition of collagen-induced protein tyrosine phosphorylation in human platelets preincubated at 3 to 100 uM for 5 mins followed by collagen stimulation for 10 mins by Western blot analysis; format: functional, cell-based
Outline: (§3)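 Washed human platelets in Tyrode-HEPES pH 7.4 preincubated 5 min at 37 °C with 0.4% DMSO or compound (3–100 μM). Stimulated 10 min with collagen (1 μg/ml) or U46619 (0.25 μg/ml). Stopped with boiling Laemmli buffer; SDS-PAGE and anti-phosphotyrosine (4G10) immunoblot. Three separate experiments.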

Platelet [7] = assay: Inhibition of human platelet adhesion over collagen for 15 mins in absence of Mg2+ by microplate reader analysis; format: functional, cell-based
Outline: (§4)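 Wells coated overnight with fibrillar type I collagen and blocked with BSA. Washed platelets (1×10^8/ml) preincubated 15 min at 37 °C with compound or DMSO, then allowed to adhere 1 h at room temperature in Tyrode-HEPES with 1 mM Mg2+ or with Mg2+ replaced by 50 μM EDTA. Adherent cells quantified with p-nitrophenyl phosphate in citrate pH 5.4 (60 min, 25 °C), NaOH stop, A405.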

Mus musculus [8] = assay: Antithrombotic activity in ferric chloride-induced Swiss albino mouse arterial thrombosis model assessed as prolonged time to occlusion at 30 umol/kg, po measured after 4 hrs (reference value: 9.5 +/- 0.4 mins); format: functional
Mus musculus [9] = assay: Antithrombotic activity in Swiss albino mouse assessed as protection against collagen-epinephrine induced pulmonary thromboembolism at 30 umol/kg, po after 4 hrs; format: functional; outline: as §2
Platelet [10] = assay: Antiplatelet activity in human platelet rich plasma assessed as inhibition of CRP-XL-induced platelet aggregation up to 300 uM preincubated for 5 mins followed by CRP-XL stimulation by turbidimetry; format: functional
Plasma [11] = assay: Anticoagulant activity in human plasma assessed as activated partial thromboplastin time at 30 to 300 uM; format: functional, cell-free
Outline: (§5)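 Human plasma from healthy donors, blood collected in CPD 1:7 and spun twice to give platelet-poor plasma. TT, PT and aPTT determined with commercial kits on a coagulometer. Hirudin 1 μg/ml served as reference anticoagulant; 0.4% DMSO vehicle.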

Platelet [12] = assay: Inhibition of human platelet adhesion over collagen at 300 uM for 15 mins in presence of Mg2+ by microplate reader analysis; format: functional, cell-based; outline: as §4
Platelet [13] = assay: Antiplatelet activity in human platelet rich plasma assessed as inhibition of arachidonic acid-induced platelet aggregation up to 300 uM preincubated for 5 mins followed by arachidonic acid stimulation by turbidimetry; format: functional
Aorta [14] = assay: Inhibition of U46619-induced vasocontraction in Sprague-Dawley rat thoracic aoritc rings at 3 and 5 uM; format: functional
Aorta [15] = assay: Inhibition of U46619-induced vasocontraction in Sprague-Dawley rat thoracic aoritc rings at 15 uM (reference value: 89.8 +/- 8.5%); format: functional; parameters: scale not given: the % may be the effect or the level left
Aorta [16] = assay: Inhibition of U46619-induced vasocontraction in Sprague-Dawley rat thoracic aoritc rings at 30 uM (reference value: 89.8 +/- 8.5%); format: functional; parameters: scale not given: the % may be the effect or the level left
[17] = Antiplatelet activity in human platelet rich plasma assessed as inhibition of collagen-induced platelet aggregation preincubated for 5 mins followed by collagen stimulation by turbidimetry; format: functional
Plasma [18] = assay: Anticoagulant activity in human plasma assessed as prothrombin time at 30 to 300 uM; format: functional, cell-free; outline: as §5
Platelet [19] = assay: Antiplatelet activity in human platelet rich plasma assessed as inhibition of ristocetin-induced platelet aggregation up to 300 uM preincubated for 5 mins followed by ristocetin stimulation by turbidimetry; format: functional
Platelet [20] = assay: Antiplatelet activity in human platelet rich plasma assessed as inhibition of TRAP-induced platelet aggregation up to 300 uM preincubated for 5 mins followed by TRAP stimulation by turbidimetry; format: functional
Mus musculus [21] = assay: Antithrombotic activity in ferric chloride-induced Swiss albino mouse arterial thrombosis model assessed as prolonged time to occlusion at 20 umol/kg, po measured after 4 hrs (reference value: 9.5 +/- 0.4 mins); format: functional
Platelet [22] = assay: Inhibition of human platelet adhesion over collagen for 15 mins in presence of Mg2+ by microplate reader analysis; format: functional, cell-based; outline: as §4
Platelet [23] = assay: Inhibition of U46619-induced protein tyrosine phosphorylation in human platelets preincubated at 3 to 100 uM for 5 mins followed by U46619 stimulation for 10 mins by Western blot analysis; format: functional, cell-based; outline: as §3
Plasma [24] = assay: Anticoagulant activity in human plasma assessed as thrombin time at 30 to 300 uM; format: functional, cell-free; outline: as §5
Platelet [25] = assay: Antiplatelet activity in human platelet rich plasma assessed as inhibition of ADP-induced platelet aggregation up to 300 uM preincubated for 5 mins followed by ADP stimulation by turbidimetry; format: functional
Platelet [26] = assay: Inhibition of human platelet adhesion over collagen at 30 uM for 15 mins in presence of Mg2+ by microplate reader analysis; format: functional; conditions: 0.25 h; outline: as §4
Aorta [27] = assay: Inhibition of KCl-induced vasocontraction in Sprague-Dawley rat thoracic aoritc rings; format: functional
Platelet [28] = assay: Inhibition of human platelet adhesion over collagen at 300 uM for 15 mins in absence of Mg2+ by microplate reader analysis; format: functional, cell-based; outline: as §4
Mus musculus [29] = assay: Toxicity in Swiss albino mouse assessed as bleeding time at 30 umol/kg, po administered as single dose measured after 4 hrs (reference value: 3.5 +/- 0.3 mins); format: organism-based; conditions: in vivo
[30] = Antiplatelet activity in human platelet rich plasma assessed as inhibition of arachidonic acid-induced platelet aggregation at 300 to 500 uM preincubated for 5 mins followed by arachidonic acid stimulation by turbidimetry; format: functional
Platelet [31] = assay: Inhibition of human platelet adhesion over collagen at 30 uM for 15 mins in absence of Mg2+ by microplate reader analysis; format: functional; conditions: 0.25 h; outline: as §4

For `Cc1ccc(CN2C(=O)CC[C@H]2C(=O)N2CC3CC(CN(Cc4ccccc4Br)C3)C2)cc1`, the inhibition at 30 µM [1] was 67%, the Activity (Mus musculus [2]) was 30% and the inhibition at 30 µM [3] was 70%.

`Cc1ccc(CN2C(=O)CC[C@H]2C(=O)N2CC3CC(CN(C(=O)OC(C)(C)C)C3)C2)cc1` showed an inhibition at 30 µM [1] of 25% and an Activity (Mus musculus [2]) of 40%.

`COc1ccc(CN2C(=O)CC[C@H]2C(=O)N2CC3CC(CN(Cc4ccccc4)C3)C2)cc1` gave an inhibition at 30 µM [1] of 10% and an Activity (Mus musculus [2]) of 30%.

Compound `CC(C)(C)OC(=O)N1CC2CC(C1)CN(C(=O)[C@@H]1CCC(=O)N1Cc1ccccc1Br)C2` has an inhibition at 30 µM [1] of 2% and an Activity (Mus musculus [2]) of 50%.

For `CC(C)(C)OC(=O)N1CC2CC(C1)CN(C(=O)[C@@H]1CCC(=O)N1Cc1cccc3ccccc13)C2`, the inhibition at 30 µM [1] was 11% and the Activity (Mus musculus [2]) was 30%.

For `O=C([C@@H]1CCC(=O)N1Cc1ccccc1Br)N1CC2CC(CN(Cc3ccccc3)C2)C1`, the Time (Mus musculus [4]) was 3.4 min, the IC50 [5] was 7.7 µM and the inhibition (Platelet [6]) was “Active”. For the same compound, the inhibition at 30 µM [1] was 86%, the inhibition (Platelet [7]) was “Dose-dependent effect” and the Time (Mus musculus [8]) was 20 min. The Activity (Mus musculus [9]) was 60%, the inhibition (Platelet [10]) was “inactive” and the Activity (Plasma [11]) was “inactive”. The inhibition (Platelet [12]) was “Active”, the inhibition (Platelet [13]) was “inactive” and the inhibition (Aorta [14]) was “inactive”. The Activity (Aorta [15]) was 21.8%, the Activity (Aorta [16]) was 14.2% and the Activity (Mus musculus [2]) was 40%. The IC50 [17] was 1.7 µM, the Activity (Plasma [18]) was “inactive” and the inhibition (Platelet [19]) was “inactive”. For the same compound, the inhibition (Platelet [20]) was “inactive”, the Time (Mus musculus [21]) was 13.3 min and the inhibition (Platelet [22]) was “Dose-dependent effect”. The inhibition at 30 µM [3] was 79%, the inhibition (Platelet [23]) was “Active” and the Activity (Plasma [24]) was “inactive”. The inhibition (Platelet [25]) was “inactive”, the inhibition at 30 µM (Platelet [26]) was 27% and the inhibition (Aorta [27]) was “inactive”. The inhibition (Platelet [28]) was “Active”, the Time (Mus musculus [29]) was 4.3 min and the “inhibition (INH)” value [30] was 50%. The inhibition at 30 µM (Platelet [31]) was 27%.

Work on `Cc1ccc(CN2C(=O)CC[C@H]2C(=O)N2CC3CC(C2)CN(S(=O)(=O)c2ccc(C)cc2)C3)cc1` yielded an inhibition at 30 µM [1] of 37.5% and an Activity (Mus musculus [2]) of 40%.

Work on `CC(C)(C)OC(=O)N1CC2CC(C1)CN(C(=O)[C@@H]1CCC(=O)N1Cc1ccccc1)C2` yielded an inhibition at 30 µM [1] of 6% and an Activity (Mus musculus [2]) of 40%.

With `Cc1ccc(CN2C(=O)CC[C@H]2C(=O)N2CC3CC(CN(Cc4ccccc4)C3)C2)cc1` the inhibition at 30 µM [1] was 7% and the Activity (Mus musculus [2]) was 25%.

With `O=C([C@@H]1CCC(=O)N1Cc1c(Cl)cccc1Cl)N1CC2CC(CN(Cc3ccccc3)C2)C1` the inhibition at 30 µM [1] was 68%, the Activity (Mus musculus [2]) was 40% and the inhibition at 30 µM [3] was 85%.

In the case of `COc1ccc(CN2C(=O)CC[C@H]2C(=O)N2CC3CC(CN(C(=O)OC(C)(C)C)C3)C2)cc1`, the inhibition at 30 µM [1] is reported as 10% and the Activity (Mus musculus [2]) is reported as 45%.

Compound `O=C(c1ccccc1)N1CC2CC(C1)CN(C(=O)[C@@H]1CCC(=O)N1Cc1ccccc1Br)C2` has an inhibition at 30 µM [1] of 25.6% and an Activity (Mus musculus [2]) of 60%.
